Our source for the Ki, inhibition and EC50 values is ChEMBL document CHEMBL4396871, “Leveraging a Low-Affinity Diazaspiro Orthosteric Fragment to Reduce Dopamine D3 Receptor (D3R) Ligand Promiscuity across Highly Conserved Aminergic G-Protein-Coupled Receptors (GPCRs)” (J Med Chem, 2019).

Series [1] has as its target D(1B) dopamine receptor (Homo sapiens, UniProt P21918). As to the kind of experiment: Displacement of [3H]-SCH23390 from recombinant human D5 receptor transiently expressed in HEK cell membranes measured after 90 mins by microbeta scintillation counting method. On the technique in general: In a radioligand displacement assay an active substance lowers the binding of a labelled ligand.

In series [2] the target is T1, Neuronal acetylcholine receptor; alpha3/beta4 (Homo sapiens, UniProt P30926+P32297). As to the kind of experiment: Displacement of [3H]-epibatidine from recombinant human alpha3beta4 nACHR stably expressed in HEK cells at 10 uM measured after 90 mins by microbeta scintillation counting method relative to control. In kind it is cell-based. Summed up:
(§1)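 Primary screen at 10 μM compound, expressed as % receptor inhibition, from at least three experiments.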

In series [3] the target is 5-hydroxytryptamine receptor 6 (Homo sapiens) (UniProt P50406). As to the kind of experiment: Displacement of [3H]-LSD from recombinant human 5HT6 receptor stably expressed in HEK cell membranes at 10 uM measured after 90 mins by microbeta scintillation counting method relative to control. Summed up: as §1
Chain of 5-hydroxytryptamine receptor 6 (Homo sapiens) (P50406 whole entry): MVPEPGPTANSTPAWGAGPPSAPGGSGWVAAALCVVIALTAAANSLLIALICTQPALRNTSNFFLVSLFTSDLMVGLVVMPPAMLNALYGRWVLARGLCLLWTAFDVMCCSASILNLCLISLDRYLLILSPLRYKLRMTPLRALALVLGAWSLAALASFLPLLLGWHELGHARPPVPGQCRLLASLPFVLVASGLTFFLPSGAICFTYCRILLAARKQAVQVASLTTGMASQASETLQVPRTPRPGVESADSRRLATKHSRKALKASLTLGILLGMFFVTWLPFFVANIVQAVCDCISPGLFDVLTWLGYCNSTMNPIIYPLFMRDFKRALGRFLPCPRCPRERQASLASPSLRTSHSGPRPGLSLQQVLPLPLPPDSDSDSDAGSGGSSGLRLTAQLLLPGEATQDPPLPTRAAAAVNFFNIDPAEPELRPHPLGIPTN
The target in series [4] is Sodium-dependent dopamine transporter (Homo sapiens) (UniProt Q01959). As to the kind of experiment: Displacement of [3H]-Win35428 from recombinant human DAT stably expressed in HEK cells at 10 uM measured after 90 mins by microbeta scintillation counting method relative to control. Type of series: cell-based. The essentials: as §1
Chain of Sodium-dependent dopamine transporter (Homo sapiens) (Q01959 whole entry): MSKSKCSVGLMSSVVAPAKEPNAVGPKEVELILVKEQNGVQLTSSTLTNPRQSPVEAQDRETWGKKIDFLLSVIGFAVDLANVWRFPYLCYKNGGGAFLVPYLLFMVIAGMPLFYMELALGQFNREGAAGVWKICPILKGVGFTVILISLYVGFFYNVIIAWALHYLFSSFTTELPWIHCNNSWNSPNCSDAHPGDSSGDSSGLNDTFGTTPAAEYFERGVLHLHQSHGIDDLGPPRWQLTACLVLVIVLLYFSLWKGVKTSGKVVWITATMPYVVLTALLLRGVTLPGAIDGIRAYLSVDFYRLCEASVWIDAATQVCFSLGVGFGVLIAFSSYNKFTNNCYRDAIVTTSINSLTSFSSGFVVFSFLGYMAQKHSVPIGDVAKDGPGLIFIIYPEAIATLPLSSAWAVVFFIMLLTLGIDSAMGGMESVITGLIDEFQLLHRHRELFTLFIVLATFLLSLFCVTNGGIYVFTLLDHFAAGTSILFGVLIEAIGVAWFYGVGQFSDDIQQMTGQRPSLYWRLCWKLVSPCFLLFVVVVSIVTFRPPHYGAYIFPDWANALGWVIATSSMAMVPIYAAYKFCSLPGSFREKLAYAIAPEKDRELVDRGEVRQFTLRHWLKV
The target of series [5] is Alpha-1A adrenergic receptor (Homo sapiens, UniProt P35348). As to the kind of experiment: Displacement of [3H]-prazosin from recombinant human alpha1A adrenergic receptor measured after 90 mins by microbeta scintillation counting method.
Chain of Alpha-1A adrenergic receptor (P35348 whole entry): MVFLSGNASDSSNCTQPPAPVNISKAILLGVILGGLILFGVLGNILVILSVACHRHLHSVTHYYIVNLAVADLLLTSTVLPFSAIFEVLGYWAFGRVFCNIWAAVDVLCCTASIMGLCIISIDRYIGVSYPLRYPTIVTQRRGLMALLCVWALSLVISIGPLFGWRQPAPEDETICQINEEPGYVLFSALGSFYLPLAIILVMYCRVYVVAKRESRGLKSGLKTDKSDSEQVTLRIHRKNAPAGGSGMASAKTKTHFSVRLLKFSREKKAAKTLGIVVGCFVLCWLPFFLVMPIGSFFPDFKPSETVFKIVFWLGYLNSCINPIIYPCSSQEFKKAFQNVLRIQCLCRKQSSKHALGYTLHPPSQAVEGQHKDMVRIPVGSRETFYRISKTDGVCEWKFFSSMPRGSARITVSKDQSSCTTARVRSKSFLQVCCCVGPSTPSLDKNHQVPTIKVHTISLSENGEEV
Series [6] concerns the target D(1A) dopamine receptor (Homo sapiens, UniProt P21728). As to the kind of experiment: Agonist activity at recombinant human D1 receptor expressed in CHOK1 cells assessed as induction of beta arrestin2 recruitment measured after 30 mins by coelenterazine-based beta-galactosidase reporter gene assay. Type of series: cell-based. A general note: Activated receptors often draw arrestin, which recruitment assays turn into a signal.

The target in series [7] is Nicotinic acetylcholine receptor alpha2/beta2 (Homo sapiens) (UniProt P02708+P17787). As to the kind of experiment: Displacement of [3H]-epibatidine from recombinant human alpha2beta2 nACHR stably expressed in HEK cells at 10 uM measured after 90 mins by microbeta scintillation counting method relative to control. Type of series: cell-based. The essentials: as §1
Series [8] has as its target T2, Alpha-2A adrenergic receptor (Homo sapiens, UniProt P08913). As to the kind of experiment: Displacement of [3H]-rauwolscine from recombinant human alpha2A adrenergic receptor stably expressed in MDCK cells measured after 90 mins by microbeta scintillation counting method. In kind it is cell-based.
The target of series [9] is 5-hydroxytryptamine receptor 2C (Homo sapiens, UniProt P28335). As to the kind of experiment: Displacement of [3H]-mesulergine from recombinant human 5HT2C receptor transiently expressed in HEKT cell membranes measured after 90 mins by microbeta scintillation counting method.
The target of series [10] is T3, 5-hydroxytryptamine receptor 7 (Homo sapiens, UniProt P34969). As to the kind of experiment: Displacement of [3H]-LSD from recombinant human 5HT7A receptor stably expressed in HEK cell membranes measured after 90 mins by microbeta scintillation counting method.
T3 sequence (P34969 whole entry): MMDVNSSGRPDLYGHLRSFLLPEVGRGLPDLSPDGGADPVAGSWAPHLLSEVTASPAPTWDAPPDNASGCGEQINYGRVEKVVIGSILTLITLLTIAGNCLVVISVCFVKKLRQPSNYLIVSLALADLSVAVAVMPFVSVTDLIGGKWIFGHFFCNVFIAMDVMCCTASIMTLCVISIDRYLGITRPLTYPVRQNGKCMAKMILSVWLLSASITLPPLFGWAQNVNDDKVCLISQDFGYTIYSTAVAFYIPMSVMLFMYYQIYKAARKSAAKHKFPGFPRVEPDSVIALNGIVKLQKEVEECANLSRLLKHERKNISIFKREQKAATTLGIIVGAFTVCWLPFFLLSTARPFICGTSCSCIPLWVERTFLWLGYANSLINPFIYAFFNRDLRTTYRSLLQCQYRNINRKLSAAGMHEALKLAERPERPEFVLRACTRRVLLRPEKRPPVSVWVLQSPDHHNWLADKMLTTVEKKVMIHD
For series [11], the target named is T4, 5-hydroxytryptamine receptor 2A (Homo sapiens, UniProt P28223). As to the kind of experiment: Displacement of [3H]-ketanserin from 5HT2A receptor (unknown origin) measured after 90 mins by microbeta scintillation counting method.
T4 sequence (P28223 whole entry): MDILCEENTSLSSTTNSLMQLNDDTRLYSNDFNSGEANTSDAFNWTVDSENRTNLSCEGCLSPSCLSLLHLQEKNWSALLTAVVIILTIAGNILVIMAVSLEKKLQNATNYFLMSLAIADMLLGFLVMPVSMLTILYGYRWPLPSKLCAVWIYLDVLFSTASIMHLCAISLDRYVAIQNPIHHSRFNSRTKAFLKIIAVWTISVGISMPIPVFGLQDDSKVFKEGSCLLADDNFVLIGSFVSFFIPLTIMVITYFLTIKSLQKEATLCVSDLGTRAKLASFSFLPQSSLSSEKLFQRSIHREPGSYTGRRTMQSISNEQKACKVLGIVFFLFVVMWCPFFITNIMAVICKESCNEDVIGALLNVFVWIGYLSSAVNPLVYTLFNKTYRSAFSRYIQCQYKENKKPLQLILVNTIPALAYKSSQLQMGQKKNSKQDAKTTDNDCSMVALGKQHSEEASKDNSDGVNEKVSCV
The target of series [12] is T5, Alpha-2B adrenergic receptor (Homo sapiens, UniProt P18089). As to the kind of experiment: Displacement of [3H]-rauwolscine from recombinant human alpha2B adrenergic receptor transiently expressed in HEKT cells measured after 90 mins by microbeta scintillation counting method. Type of series: cell-based.
T5 sequence (P18089 whole entry): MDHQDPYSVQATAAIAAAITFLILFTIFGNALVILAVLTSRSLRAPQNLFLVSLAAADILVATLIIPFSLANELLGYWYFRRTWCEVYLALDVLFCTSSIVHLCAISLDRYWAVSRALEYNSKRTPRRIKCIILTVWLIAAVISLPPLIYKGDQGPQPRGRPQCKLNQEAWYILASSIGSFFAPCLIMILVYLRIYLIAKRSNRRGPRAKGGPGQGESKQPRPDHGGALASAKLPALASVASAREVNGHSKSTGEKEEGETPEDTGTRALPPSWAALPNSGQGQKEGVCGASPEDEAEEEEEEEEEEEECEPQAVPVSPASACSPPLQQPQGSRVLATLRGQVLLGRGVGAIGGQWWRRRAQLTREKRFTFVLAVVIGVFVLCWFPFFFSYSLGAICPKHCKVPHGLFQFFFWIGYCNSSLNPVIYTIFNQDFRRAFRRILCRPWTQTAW
The target of series [13] is Muscarinic acetylcholine receptor M4 (Homo sapiens) (UniProt P08173). As to the kind of experiment: Displacement of [3H]-QNB/[3H]-NMS from human muscarinic M4 receptor expressed in stable CHO cells at 10 uM after 90 mins by microbeta scintillation counting method relative to control. Type of series: cell-based. The essentials: as §1
Series [14] deals with 5-hydroxytryptamine receptor 1B (Homo sapiens, UniProt P28222). As to the kind of experiment: Displacement of [3H]-5-CT from recombinant human 5HT1B receptor stably expressed in HEK cell membranes measured after 90 mins by microbeta scintillation counting method.
Series [15] deals with T6, D2 dopamine receptor (Homo sapiens, UniProt P14416). As to the kind of experiment: Agonist activity at recombinant human D2 receptor expressed in CHOK1 cells assessed as induction of beta arrestin2 recruitment measured after 30 mins by coelenterazine-based beta-galactosidase reporter gene assay. In kind it is ADME, cell-based.
T6 sequence (P14416 whole entry): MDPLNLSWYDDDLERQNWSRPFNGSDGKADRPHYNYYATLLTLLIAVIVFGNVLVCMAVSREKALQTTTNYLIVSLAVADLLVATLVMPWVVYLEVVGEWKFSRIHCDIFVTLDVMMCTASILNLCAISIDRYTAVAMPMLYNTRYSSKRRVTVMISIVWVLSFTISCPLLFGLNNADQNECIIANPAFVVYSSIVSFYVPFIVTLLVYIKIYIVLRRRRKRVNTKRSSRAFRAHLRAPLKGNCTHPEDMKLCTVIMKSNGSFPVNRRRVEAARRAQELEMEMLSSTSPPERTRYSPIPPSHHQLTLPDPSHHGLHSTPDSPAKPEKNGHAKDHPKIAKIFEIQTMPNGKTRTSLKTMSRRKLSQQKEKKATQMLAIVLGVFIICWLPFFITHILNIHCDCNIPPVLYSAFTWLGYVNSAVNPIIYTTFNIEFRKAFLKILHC
The target of series [16] is Muscarinic acetylcholine receptor M1 (Homo sapiens) (UniProt P11229). As to the kind of experiment: Displacement of [3H]-QNB/[3H]-NMS from human muscarinic M1 receptor expressed in stable CHO cells at 10 uM after 90 mins by microbeta scintillation counting method relative to control. Type of series: cell-based. Summed up: as §1
Chain of Muscarinic acetylcholine receptor M1 (Homo sapiens) (P11229 whole entry): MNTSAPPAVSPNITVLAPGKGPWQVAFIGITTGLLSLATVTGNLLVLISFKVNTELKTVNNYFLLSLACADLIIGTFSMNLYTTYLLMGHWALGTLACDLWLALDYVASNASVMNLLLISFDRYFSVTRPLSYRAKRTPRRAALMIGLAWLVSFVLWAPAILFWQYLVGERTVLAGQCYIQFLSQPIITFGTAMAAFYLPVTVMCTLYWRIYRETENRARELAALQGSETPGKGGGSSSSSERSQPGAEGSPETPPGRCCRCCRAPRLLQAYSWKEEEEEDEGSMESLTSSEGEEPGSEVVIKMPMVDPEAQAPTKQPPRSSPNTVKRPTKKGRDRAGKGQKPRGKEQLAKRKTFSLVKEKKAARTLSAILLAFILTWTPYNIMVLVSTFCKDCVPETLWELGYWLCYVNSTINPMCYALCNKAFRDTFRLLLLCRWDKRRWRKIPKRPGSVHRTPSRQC
Series [17] has as its target Neuronal acetylcholine receptor; alpha4/beta2 (Homo sapiens) (UniProt P17787+P43681). As to the kind of experiment: Displacement of [3H]-epibatidine from recombinant human alpha4beta2 nACHR stably expressed in HEK cells at 10 uM measured after 90 mins by microbeta scintillation counting method relative to control. In kind it is cell-based. The essentials: as §1
The target of series [18] is T3, 5-hydroxytryptamine receptor 7. As to the kind of experiment: Displacement of [3H]-LSD from recombinant human 5HT7A receptor stably expressed in HEK cell membranes at 10 uM measured after 90 mins by microbeta scintillation counting method relative to control. Summed up: as §1
Series [19] addresses Sodium-dependent serotonin transporter (Homo sapiens, UniProt P31645). As to the kind of experiment: Displacement of [3H]-citalopram from recombinant human SERT stably expressed in HEK cells measured after 90 mins by microbeta scintillation counting method. Type of series: cell-based.
Series [20] has as its target T4, 5-hydroxytryptamine receptor 2A. As to the kind of experiment: Displacement of [3H]-ketanserin from 5HT2A receptor (unknown origin) at 10 uM measured after 90 mins by microbeta scintillation counting method relative to control. Summed up:
as §1

The target of series [21] is T5, Alpha-2B adrenergic receptor. As to the kind of experiment: Displacement of [3H]-rauwolscine from recombinant human alpha2B adrenergic receptor transiently expressed in HEKT cells at 10 uM measured after 90 mins by microbeta scintillation counting method relative to control. In kind it is cell-based. Conditions: probe [3H]-rauwolscine; call rule not given here.
In series [22] the target is T1, Neuronal acetylcholine receptor; alpha3/beta4. As to the kind of experiment: Displacement of [3H]-epibatidine from recombinant human alpha3beta4 nACHR stably expressed in HEK cells measured after 90 mins by microbeta scintillation counting method. Type of series: cell-based.
Series [23] addresses Muscarinic acetylcholine receptor M4 (Homo sapiens, UniProt P08173). As to the kind of experiment: Displacement of [3H]-QNB/[3H]-NMS from human muscarinic M4 receptor expressed in stable CHO cells after 90 mins by microbeta scintillation counting method. Type of series: cell-based.
Series [24] deals with 5-hydroxytryptamine receptor 2C (Homo sapiens) (UniProt P28335). As to the kind of experiment: Displacement of [3H]-mesulergine from recombinant human 5HT2C receptor transiently expressed in HEKT cell membranes at 10 uM measured after 90 mins by microbeta scintillation counting method relative to control. The essentials:
as §1

Series [25] addresses T6, D2 dopamine receptor. As to the kind of experiment: Displacement of [3H]N-methylspiperone from recombinant human D2 receptor stably expressed in fibroblast at 10 uM measured after 90 mins by microbeta scintillation counting method relative to control. Conditions: fibroblasts stably expressing recombinant human D2 receptor, probe [3H]N-methylspiperone.
Series [26] has as its target Muscarinic acetylcholine receptor M3 (Homo sapiens, UniProt P20309). As to the kind of experiment: Displacement of [3H]-QNB/[3H]-NMS from human muscarinic M3 receptor expressed in stable CHO cells after 90 mins by microbeta scintillation counting method. Type of series: cell-based.
The target in series [27] is Histamine H3 receptor (Homo sapiens, UniProt Q9Y5N1). As to the kind of experiment: Displacement of [3H]-alpha-methylhistamine from human histamine H3 receptor stably expressed in HEK Flp-In cells after 90 mins by microbeta scintillation counting method. Type of series: cell-based.
Series [28] concerns the target D(4) dopamine receptor (Homo sapiens) (UniProt P21917). As to the kind of experiment: Displacement of [3H]N-methylspiperone from recombinant human D4 receptor stably expressed in HEK cell membranes at 10 uM measured after 90 mins by microbeta scintillation counting method relative to control.
The target in series [29] is T2, Alpha-2A adrenergic receptor. As to the kind of experiment: Displacement of [3H]-rauwolscine from recombinant human alpha2A adrenergic receptor stably expressed in MDCK cells at 10 uM measured after 90 mins by microbeta scintillation counting method relative to control. Type of series: cell-based. Conditions: probe [3H]-rauwolscine.

T2 sequence (P08913 whole entry): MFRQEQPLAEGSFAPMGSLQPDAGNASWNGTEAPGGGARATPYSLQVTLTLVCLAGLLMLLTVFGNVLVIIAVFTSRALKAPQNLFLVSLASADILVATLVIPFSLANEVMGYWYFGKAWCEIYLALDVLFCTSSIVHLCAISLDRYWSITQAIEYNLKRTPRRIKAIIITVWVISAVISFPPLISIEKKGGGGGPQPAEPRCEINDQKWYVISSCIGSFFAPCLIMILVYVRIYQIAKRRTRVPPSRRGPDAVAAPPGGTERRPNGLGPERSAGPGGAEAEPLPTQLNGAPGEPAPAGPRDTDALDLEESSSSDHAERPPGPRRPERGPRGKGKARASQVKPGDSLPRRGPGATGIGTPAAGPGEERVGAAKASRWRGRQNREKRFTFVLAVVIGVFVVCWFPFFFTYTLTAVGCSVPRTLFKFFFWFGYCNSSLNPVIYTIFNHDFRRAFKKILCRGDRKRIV
Chain of D(1A) dopamine receptor (P21728 whole entry): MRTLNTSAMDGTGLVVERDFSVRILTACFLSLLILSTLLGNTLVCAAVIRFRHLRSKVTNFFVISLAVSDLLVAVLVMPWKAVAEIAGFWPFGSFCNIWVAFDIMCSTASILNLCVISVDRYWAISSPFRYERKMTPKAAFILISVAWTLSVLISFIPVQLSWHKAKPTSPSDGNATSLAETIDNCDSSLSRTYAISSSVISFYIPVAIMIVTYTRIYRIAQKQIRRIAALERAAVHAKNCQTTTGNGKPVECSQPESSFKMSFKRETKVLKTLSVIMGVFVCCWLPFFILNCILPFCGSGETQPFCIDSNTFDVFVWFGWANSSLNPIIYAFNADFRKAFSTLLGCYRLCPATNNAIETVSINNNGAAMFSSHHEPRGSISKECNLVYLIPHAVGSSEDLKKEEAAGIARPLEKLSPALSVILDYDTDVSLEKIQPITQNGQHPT

In the case of `COc1ccccc1N1CCN(CCCSc2nnc(-c3ccccc3)n2C)CC1`, the Ki (in general, the dissociation constant of the complex between target and ligand, obtained from inhibition or displacement) in [1] was determined as 3020 nM; in series [5] it was 49 nM; in [8], 221 nM; in series [9] it was 159 nM; in series [10], 128 nM; in [11], 1410 nM. Also, the Ki in series [12] came out at 241 nM; in series [14], 2030 nM. Further, the inhibition in [2], in series [3], in series [4], in series [7], in series [13] and in series [16] was less than 50% throughout. The inhibition (as a rule, the change of the read-out against control, counted positive when it falls) in series [17] was less than 50%. Further, the EC50 (as a rule, the concentration giving half of the maximal effect) in series [6] was “Not Active”; in series [15] (read-out: EC50), 254 nM.

Regarding `COc1ccccc1N1CCC2(CCN(CCCSc3nnc(-c4ccccc4)n3C)CC2)CC1`, the inhibition in [3], in series [4], in series [18], in series [20], in [7] and in series [24] was less than 50% each time. Moreover, the inhibition was 54% in series [16], less than 50% in [28] and less than 50% in series [17]. The Ki in series [5] is 2180 nM; in series [19] it was 295 nM; in series [22], 8520 nM; in [23], 590 nM; in series [26] it was 514 nM; in series [27], 509 nM. Also, the EC50 result in [6] and in [15] was “Not Active” in each case. Besides, the inhibition at […], 10 µM in series [21], in [25] and in series [29] was less than 50% throughout.
